ChEMBL document CHEMBL1150393, “Evaluation of radiolabeled (hetero)aromatic analogues of N-(2-diethylaminoethyl)-4-iodobenzamide for imaging and targeted radionuclide therapy of melanoma” (J Med Chem, 2008)

Legend:
[1] = Binding affinity to melanin in water; set-up: concentration or dose not given beside the values; conditions: tested as the 125I-labelled form
[2] = Binding affinity to melanin in phosphate buffer solution; set-up: concentration or dose not given beside the values; conditions: tested as the 125I-labelled form
[3] = Drug excretion in mouse B16-F0 cells bearing C57BL/6 mouse urine at 0.74 to 0.92 MBq, iv after 72 hrs; type: ADME, organism-based; conditions: in vivo
Outline: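 Urine was collected from two B16-F0 tumour-bearing C57BL6 mice for up to 72 h after iv tail-vein injection of the [¹²⁵I]-labelled compound (0.1 µmol). Samples were counted to give cumulative urinary excretion as %ID.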

[4] = Biodistribution in tumor of C57BL/6 mouse bearing mouse B16-F0 cells at 0.74 to 0.92 MBq, iv after 3 hrs; type: ADME, organism-based, Neoplasm; conditions: in vivo
Outline: (§1)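 [¹²⁵I]-labelled compound given iv by tail vein (0.1 µmol per mouse) to male C57BL6 mice bearing s.c. B16-F0 flank tumours (5 × 10⁵ cells in PBS). Two mice per time point were killed by CO₂, frozen in liquid nitrogen and cut into 40 µm cryosections, eight slices per mouse. Slice radioactivity was read on a multiwire proportional counter, converted to kBq/g and reported as %ID/g.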

[5] = Biodistribution in tumor of C57BL/6 mouse bearing mouse B16-F0 cells at 0.74 to 0.92 MBq, iv after 6 hrs; type: ADME, organism-based, Neoplasm; conditions: in vivo; outline: as §1
[6] = Biodistribution in tumor of C57BL/6 mouse bearing mouse B16-F0 cells at 0.74 to 0.92 MBq, iv after 24 hrs; type: ADME, organism-based, Neoplasm; conditions: in vivo; outline: as §1
[7] = Biodistribution in tumor of C57BL/6 mouse bearing mouse B16-F0 cells at 0.74 to 0.92 MBq, iv after 72 hrs; type: ADME, organism-based, Neoplasm; conditions: in vivo; outline: as §1
[8] = Partition coefficient, log P in phosphate buffer solution at pH 7.4; type: physicochemical
Outline: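 Shake-flask partition: 50 µM [¹²⁵I]-labelled compound in phosphate buffer pH 7.4 was mixed with 2 mL n-octanol. Each phase was γ-counted, P was taken as the octanol/buffer activity ratio, and log P was reported.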

[9] = Biodistribution in tumor of C57BL/6 mouse bearing mouse B16-F0 cells at 0.74 to 0.92 MBq, iv after 1 hr; type: ADME, organism-based, Neoplasm; conditions: in vivo; outline: as §1
[10] = Ratio of drug level in tumor to liver of C57BL/6 mouse bearing mouse B16-F0 cells at 0.74 to 0.92 MBq, iv after 1 hr; type: ADME, organism-based; conditions: in vivo
Outline: (§2)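 Tumour and organ radioactive concentrations came from whole-body cryosection counting (40 µm slices, eight per mouse, two mice per time) after tail-vein injection of the [¹²⁵I]-labelled compound (0.1 µmol) into male C57BL6 mice bearing s.c. B16-F0 melanoma. Each value is the ratio of the tumour concentration to the organ concentration.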

[11] = Ratio of drug level in tumor to liver of C57BL/6 mouse bearing mouse B16-F0 cells at 0.74 to 0.92 MBq, iv after 3 hrs; type: ADME, organism-based; conditions: in vivo; outline: as §2
[12] = Ratio of drug level in tumor to lung of C57BL/6 mouse bearing mouse B16-F0 cells at 0.74 to 0.92 MBq, iv after 1 hr; type: ADME, organism-based; conditions: in vivo; outline: as §2
[13] = Biodistribution in intestinal content of C57BL/6 mouse bearing mouse B16-F0 cells at 0.74 to 0.92 MBq, iv after 1 hr; type: ADME, organism-based; conditions: in vivo
Outline: (§3)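 Male C57BL6 mice with s.c. left-flank B16-F0 melanoma (5 × 10⁵ cells in PBS). Two mice per time point frozen in liquid nitrogen after CO₂ sacrifice. Eight 40 µm whole-body cryosections per mouse read by multiwire proportional counter. cpm/mm² converted to kBq/g and expressed as %ID/g.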

[14] = Biodistribution in intestinal content of C57BL/6 mouse bearing mouse B16-F0 cells at 0.74 to 0.92 MBq, iv after 3 hrs; type: ADME, organism-based; conditions: in vivo; outline: as §3
[15] = Biodistribution in intestinal content of C57BL/6 mouse bearing mouse B16-F0 cells at 0.74 to 0.92 MBq, iv after 6 hrs; type: ADME, organism-based; conditions: in vivo; outline: as §3
[16] = Biodistribution in intestinal content of C57BL/6 mouse bearing mouse B16-F0 cells at 0.74 to 0.92 MBq, iv after 24 hrs; type: ADME, organism-based; conditions: in vivo; outline: as §3
[17] = Biodistribution in Stomach content of C57BL/6 mouse bearing mouse B16-F0 cells at 0.74 to 0.92 MBq, iv after 1 hr; type: ADME, organism-based; conditions: in vivo; outline: as §3
[18] = Biodistribution in Stomach content of C57BL/6 mouse bearing mouse B16-F0 cells at 0.74 to 0.92 MBq, iv after 3 hrs; type: ADME, organism-based; conditions: in vivo; outline: as §3
[19] = Biodistribution in Stomach content of C57BL/6 mouse bearing mouse B16-F0 cells at 0.74 to 0.92 MBq, iv after 6 hrs; type: ADME, organism-based; conditions: in vivo; outline: as §3
Liver [20] = experiment: Biodistribution in liver of C57BL/6 mouse bearing mouse B16-F0 cells at 0.74 to 0.92 MBq, iv after 1 hr; type: ADME, organism-based; conditions: in vivo; outline: as §3
Liver [21] = experiment: Biodistribution in liver of C57BL/6 mouse bearing mouse B16-F0 cells at 0.74 to 0.92 MBq, iv after 3 hrs; type: ADME, organism-based; conditions: in vivo; outline: as §3
Muscle tissue [22] = experiment: Biodistribution in muscle of C57BL/6 mouse bearing mouse B16-F0 cells at 0.74 to 0.92 MBq, iv after 1 hr; type: ADME, organism-based; conditions: in vivo; outline: as §3
Muscle tissue [23] = experiment: Biodistribution in muscle of C57BL/6 mouse bearing mouse B16-F0 cells at 0.74 to 0.92 MBq, iv after 3 hrs; type: ADME, organism-based; conditions: in vivo; outline: as §3
Pancreas = experiment: Biodistribution in pancreas of C57BL/6 mouse bearing mouse B16-F0 cells at 0.74 to 0.92 MBq, iv after 1 hr; type: ADME, organism-based; conditions: in vivo; outline: as §3
Lung = experiment: Biodistribution in lung of C57BL/6 mouse bearing mouse B16-F0 cells at 0.74 to 0.92 MBq, iv after 1 hr; type: ADME, organism-based; conditions: in vivo; outline: as §3
Spleen = experiment: Biodistribution in spleen of C57BL/6 mouse bearing mouse B16-F0 cells at 0.74 to 0.92 MBq, iv after 1 hr; type: ADME, organism-based; conditions: in vivo; outline: as §1
Kidney = experiment: Biodistribution in kidney of C57BL/6 mouse bearing mouse B16-F0 cells at 0.74 to 0.92 MBq, iv after 1 hr; type: ADME, organism-based; conditions: in vivo; outline: as §3
Blood = experiment: Biodistribution in blood of C57BL/6 mouse bearing mouse B16-F0 cells at 0.74 to 0.92 MBq, iv after 1 hr; type: ADME, organism-based; conditions: in vivo; outline: as §3
[24] = Biodistribution in uvea of C57BL/6 mouse bearing mouse B16-F0 cells at 0.74 to 0.92 MBq, iv after 1 hr; type: ADME, organism-based, Uveal tract; conditions: in vivo; outline: as §1
[25] = Biodistribution in uvea of C57BL/6 mouse bearing mouse B16-F0 cells at 0.74 to 0.92 MBq, iv after 3 hrs; type: ADME, organism-based, Uveal tract; conditions: in vivo; outline: as §1
[26] = Biodistribution in uvea of C57BL/6 mouse bearing mouse B16-F0 cells at 0.74 to 0.92 MBq, iv after 6 hrs; type: ADME, organism-based, Uveal tract; conditions: in vivo; outline: as §1
[27] = Biodistribution in uvea of C57BL/6 mouse bearing mouse B16-F0 cells at 0.74 to 0.92 MBq, iv after 24 hrs; type: ADME, organism-based, Uveal tract; conditions: in vivo; outline: as §1
[28] = Biodistribution in uvea of C57BL/6 mouse bearing mouse B16-F0 cells at 0.74 to 0.92 MBq, iv after 72 hrs; type: ADME, organism-based, Uveal tract; conditions: in vivo; outline: as §1

**Q.** Which Activity [1] does the source give for CCN(CC)CCNC(=O)c1ccc(I)nc1 here?
**A.** 28.1%

**Q.** And the Activity [2]?
**A.** 3.5%

**Q.** What does the source list for CCN(CC)CCNC(=O)c1cn2cc(I)ccc2n1?
**A.** Activity [1]: 75.3%; Activity [2]: 11.6%

**Q.** With CCN(CC)CCNC(=O)c1cc2cc(I)ccc2[nH]1 as the compound, how does the Activity [1] read?
**A.** 79.8%

**Q.** And the Activity [2]?
**A.** 43.1%

**Q.** With CCN(CC)CCNC(=O)c1cnc2cc(I)ccc2n1 as the compound, how does the Activity [1] read?
**A.** 67.4%

**Q.** And the Activity [2]?
**A.** 47.3%

**Q.** Which Activity [3] does the source give for CCN(CC)CCNC(=O)c1ccc(I)cc1 here?
**A.** 83.1%

**Q.** What about the Drug uptake [4] of the same compound?
**A.** 9.1 % ID/g

**Q.** What about the Drug uptake [5] of the same compound?
**A.** 7.7 % ID/g

**Q.** What about the Drug uptake [6] of the same compound?
**A.** 3.7 % ID/g

**Q.** What about the Drug uptake [7] of the same compound?
**A.** 0.8 % ID/g

**Q.** Which results are given for CCN(CC)CCNC(=O)c1ccc2cc(I)ccc2n1?
**A.** Activity [1]: 87.4%; Activity [2]: 43.2%

**Q.** For CCN(CC)CCNC(=O)c1cc2c(I)cccc2s1, which Activity [1] is on record?
**A.** 87.6%

**Q.** What about the Activity [2] of the same compound?
**A.** 56.1%

**Q.** What does the source list for CCN(CC)CCNC(=O)c1cn2cc([125I])ccc2n1.Cl.Cl?
**A.** logD [8]: 0.71; Activity [3]: 36.8%; Drug uptake [9]: 5.7 % ID/g; Drug uptake [4]: 7.1 % ID/g; Drug uptake [5]: 8.1 % ID/g; Drug uptake [6]: 8 % ID/g; Drug uptake [7]: 2.7 % ID/g; Ratio [10]: 1.43; Ratio [11]: 7.21; Ratio [12]: 2.34; Drug uptake [13]: 9.48 % ID/g; Drug uptake [14]: 78.03 % ID/g; Drug uptake [15]: 56.39 % ID/g; Drug uptake [16]: 2.68 % ID/g; Drug uptake [17]: 4.55 % ID/g; Drug uptake [18]: 5.19 % ID/g; Drug uptake [19]: 16.57 % ID/g; Drug uptake (Liver [20]): 3.97 % ID/g; Drug uptake (Liver [21]): 0.99 % ID/g; Drug uptake (Muscle tissue [22]): 0.51 % ID/g; Drug uptake (Muscle tissue [23]): 0.09 % ID/g; Drug uptake (Pancreas): 7.52 % ID/g; Drug uptake (Lung): 2.42 % ID/g; Drug uptake (Spleen): 13.07 % ID/g; Drug uptake (Kidney): 2.99 % ID/g; Drug uptake (Blood): 0.68 % ID/g; Drug uptake [24]: 17.43 % ID/g; Drug uptake [25]: 19.18 % ID/g; Drug uptake [26]: 26.81 % ID/g; Drug uptake [27]: 11.54 % ID/g; Drug uptake [28]: 9.55 % ID/g
